Data: ChEMBL document CHEMBL4373651, “Indole compounds with N-ethyl morpholine moieties as CB2 receptor agonists for anti-inflammatory management of pain: synthesis and biological evaluation” (Medchemcomm, 2019)
Calls of active or inactive are those of the source.

Experiments:
Cannabinoid receptor 2 = Cannabinoid receptor 2 (Homo sapiens, UniProt P34972); test: Agonist activity at human CB2 receptor expressed in CHO cells coexpressing Galpha16 assessed as reduction in forsklin-induced cAMP production incubated for 30 mins by cAMP Hunter assay based […] analysis; assay type: functional, cell-based
How it was run: (§1)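 CHO cells expressing human CB1 or CB2 with Gα16, seeded overnight at 37 °C. Test compounds in stimulation buffer with 1 mM IBMX, 0.25% BSA and forskolin, 30 min at 37 °C. Cells lysed, cAMP read by enzyme fragment complementation chemiluminescence kit. Triplicate per dilution. Efficacy relative to CP-55940 reference run twice per plate. EC50 from means.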

Cannabinoid receptor 1 = Cannabinoid receptor 1 (Homo sapiens, UniProt P21554); test: Agonist activity at human CB1 receptor expressed in CHO cells coexpressing Galpha16 assessed as reduction in forsklin-induced cAMP production incubated for 30 mins by cAMP Hunter assay based […] analysis; assay type: cell-based; how it was run: as §1
[1] = Selectivity ratio of EC50 for human CB1 receptor expressed in CHO cells coexpressing Galpha16 to EC50 for human CB2 receptor expressed in CHO cells coexpressing Galpha16
How it was run: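 Ratio of EC50 values from the CB1 and CB2 cAMP assays in CHO-Gα16 cells: 30 min compound exposure at 37 °C with 1 mM IBMX and forskolin, chemiluminescent cAMP read-out, triplicates.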

Rattus norvegicus [2] = test: Antiinflammatory hyperalgesic activity against complete freund's adjuvant-induced mechanical hyperalgesic Sprague-Dawley rat model assessed as increase in paw withdraw latency at 10 mg/kg, ip pretreated with CFA for 24 hrs followed by compound administration and measured at 1 hr to 9 hrs by analgesiometer analysis; assay type: functional, organism-based
How it was run: (§2)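 Male Sprague-Dawley rats, 180–200 g. Baseline mechanical paw withdrawal threshold taken with analgesiometer pressure on left hind paw, cut-off 250 g, endpoint complete withdrawal. Intraplantar 50% CFA (50 µL in 0.9% saline) under isoflurane. At 24 h, pre-drug threshold, then single i.p. dose of 0.0025–10 mg kg-1, antagonist combination or vehicle (2 mL kg-1). Thresholds read 1–24 h after dosing. % reversal = (post − pre)/(baseline − pre) × 100.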

Rattus norvegicus [3] = test: Antiinflammatory hyperalgesic activity against complete freund's adjuvant-induced mechanical hyperalgesic Sprague-Dawley rat model assessed as paw withdraw latency at 10 mg/kg, ip pretreated with CFA for 24 hrs followed by compound administration and measured at 24 hrs by analgesiometer analysis; assay type: functional, organism-based; how it was run: as §2
Rattus norvegicus [4] = test: (§3) Antiinflammatory hyperalgesic activity against complete freund's adjuvant-induced mechanical hyperalgesic Sprague-Dawley rat model assessed as decrease in IL-1 beta production in paw skin at 10 mg/kg, ip pretreated with CFA for 24 hrs followed by compound administration and measured after 1 hr by ELISA relative to control; assay type: functional
How it was run: (§4)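 Male Sprague-Dawley rats, 180–200 g, isoflurane anaesthesia. Left hind paw given intraplantar 50% CFA (50 µL in 0.9% saline), or saline. At 24 h, single i.p. dose of drug, antagonist, combination or vehicle (2 mL kg-1). 1 h after dosing, paw skin taken and homogenised in ice-cold buffer with protease inhibitor, then centrifuged. IL-1β, IL-6 and TNF-α in supernatant by ELISA. n = 6, one-way ANOVA with Tukey test.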

Rattus norvegicus [5] = test: as §3, with “TNF alpha” for “IL-1 beta”; assay type: functional; how it was run: as §4
Rattus norvegicus [6] = test: as §3, with “IL-6” for “IL-1 beta”; assay type: functional; how it was run: as §4

Sequence of Cannabinoid receptor 1 (P21554 whole entry): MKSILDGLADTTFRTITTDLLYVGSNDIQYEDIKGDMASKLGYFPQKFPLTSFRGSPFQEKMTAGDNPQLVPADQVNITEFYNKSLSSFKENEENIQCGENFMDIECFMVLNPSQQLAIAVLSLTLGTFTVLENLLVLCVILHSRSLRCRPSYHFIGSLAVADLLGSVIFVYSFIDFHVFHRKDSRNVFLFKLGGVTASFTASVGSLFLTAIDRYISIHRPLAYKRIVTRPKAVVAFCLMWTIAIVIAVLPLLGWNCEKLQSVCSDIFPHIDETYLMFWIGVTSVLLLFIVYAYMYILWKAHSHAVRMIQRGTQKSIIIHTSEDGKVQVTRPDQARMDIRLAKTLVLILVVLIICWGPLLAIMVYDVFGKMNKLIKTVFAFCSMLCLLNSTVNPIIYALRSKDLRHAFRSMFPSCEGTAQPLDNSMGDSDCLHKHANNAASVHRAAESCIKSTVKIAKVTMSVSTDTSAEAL
Sequence of Cannabinoid receptor 2 (P34972 whole entry, the tested form may be a part): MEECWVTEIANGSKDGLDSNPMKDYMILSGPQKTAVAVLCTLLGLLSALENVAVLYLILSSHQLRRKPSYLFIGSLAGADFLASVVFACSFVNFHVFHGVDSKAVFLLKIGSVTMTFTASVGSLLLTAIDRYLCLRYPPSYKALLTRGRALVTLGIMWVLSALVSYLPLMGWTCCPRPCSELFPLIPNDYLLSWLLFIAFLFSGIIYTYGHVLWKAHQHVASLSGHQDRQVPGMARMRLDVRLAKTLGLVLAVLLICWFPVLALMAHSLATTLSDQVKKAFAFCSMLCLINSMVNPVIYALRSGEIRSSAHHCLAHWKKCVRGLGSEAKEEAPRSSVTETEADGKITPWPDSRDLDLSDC

Row | SMILES | EC50 (Cannabinoid receptor 2; cho) | EC50 (Cannabinoid receptor 1; cho) | EC50 (Cannabinoid receptor 2; read-out: EC50) [µM] | also measured
1 | Cc1c(CC(=O)NCc2ccc3c(c2)OCO3)c2cc(Cl)ccc2n1CCN1CCOCC1 | Not Active | Not Active | – | –
2 | COc1ccc2c(c1)c(CC(=O)N1CCCCC1)c(C)n2CCN1CCOCC1 | – | Not Active | > 100 | –
3 | COc1ccc2c(c1)c(CCN1CCOCC1)c(C)n2CC(=O)NC1CCCC1 | – | Not Active | 5.6 | –
4 | Cc1c(CCN2CCOCC2)c2cc(Cl)ccc2n1CC(=O)N1CCCC1 | Not Active | Not Active | – | –
5 | Cc1c(CCN2CCOCC2)c2cc(Cl)ccc2n1CC(=O)NC1CCCCC1 | Not Active | Not Active | – | –
6 | Cc1c(CCN2CCOCC2)c2cc(Cl)ccc2n1CC(=O)NC1CCCC1 | – | Not Active | 16.1 | –
7 | Cc1c(CCN2CCOCC2)c2cc(Cl)ccc2n1C(=O)N1CCCC1 | Not Active | Not Active | – | –
8 | Cc1c(CC(=O)N2CCCC2)c2cc(Cl)ccc2n1CCN1CCOCC1 | Not Active | Not Active | – | –
9 | Cc1c(CC(=O)NCC2CC2)c2cc(F)ccc2n1CCN1CCOCC1 | – | Not Active | 3.1 | –
10 | Cc1c(CC(=O)NC2CCCC2)c2cc(F)ccc2n1CCN1CCOCC1 | – | Not Active | 0.476 | Ratio EC50 [1]: >1000
11 | Cc1c(CCN2CCOCC2)c2cc(Cl)ccc2n1CC(=O)NCC1CC1 | – | Not Active | 14.3 | –
12 | Cc1c(CC(=O)NC2CC2)c2cc(F)ccc2n1CCN1CCOCC1 | – | Not Active | 4.1 | –
13 | Cc1c(CCN2CCOCC2)c2cc(Cl)ccc2n1CC(=O)NC1CC1 | – | Not Active | 5.3 | –
14 | COc1ccc2c(c1)c(CCN1CCOCC1)c(C)n2CC(=O)NCc1ccc2c(c1)OCO2 | – | Not Active | 28.1 | –
15 | Cc1c(CC(=O)N2CCCCC2)c2cc(F)ccc2n1CCN1CCOCC1 | Not Active | Not Active | – | –
16 | Cc1c(CCN2CCOCC2)c2cc(Br)ccc2n1CC(=O)NCC1CC1 | – | Not Active | 5.4 | –
17 | Cc1c(CC(=O)NC2CCCC2)c2cc(Cl)ccc2n1CCN1CCOCC1 | – | Not Active | 2.7 | –
18 | COc1ccc2c(c1)c(CC(=O)NC1CCCC1)c(C)n2CCN1CCOCC1 | Not Active | Not Active | – | –
19 | Cc1c(CCN2CCOCC2)c2cc(F)ccc2n1CC(=O)NC1CCCCC1 | Not Active | Not Active | – | –

Row | SMILES | EC50 (Cannabinoid receptor 2; cho) | EC50 (Cannabinoid receptor 1; cho) | EC50 (Cannabinoid receptor 2; read-out: EC50) [µM] | also measured
20 | Cc1c(CCN2CCOCC2)c2cc(Br)ccc2n1CC(=O)NC1CCCC1 | – | Not Active | 20.2 | –
21 | COc1ccc2c(c1)c(CCN1CCOCC1)c(C)n2CC(=O)NCC1CC1 | – | Not Active | > 100 | –
22 | Cc1c(CCN2CCOCC2)c2cc(Br)ccc2n1CC(=O)NC1CC1 | – | Not Active | 8.2 | –
23 | COc1ccc2c(c1)c(CC(=O)NC1CCCCC1)c(C)n2CCN1CCOCC1 | – | Not Active | > 100 | –
24 | Cc1c(CCN2CCOCC2)c2cc(F)ccc2n1CC(=O)N1CCCCC1 | Not Active | Not Active | – | –
25 | Cc1c(CC(=O)NCC2CC2)c2cc(Cl)ccc2n1CCN1CCOCC1 | – | Not Active | 0.594 | Ratio EC50 [1]: >1000
26 | Cc1c(CCN2CCOCC2)c2cc(F)ccc2n1CC(=O)NCC1CC1 | – | Not Active | 4.2 | –
27 | COc1ccc2c(c1)c(CCN1CCOCC1)c(C)n2CC(=O)N1CCCC1 | – | Not Active | > 100 | –
28 | COc1ccc2c(c1)c(CC(=O)NCc1ccc3c(c1)OCO3)c(C)n2CCN1CCOCC1 | Not Active | Not Active | – | –
29 | Cc1c(CCN2CCOCC2)c2cc(F)ccc2n1C(=O)N1CCCC1 | Not Active | Not Active | – | –
30 | Cc1c(CCN2CCOCC2)c2cc(Br)ccc2n1CC(=O)NCc1ccc2c(c1)OCO2 | Not Active | Not Active | – | –
31 | COc1ccc2c(c1)c(CCN1CCOCC1)c(C)n2C(=O)c1cccc(Cl)c1Cl | – | – | 0.0507 | Activity (Rattus norvegicus [2]): Active; Activity (Rattus norvegicus [3]): inactive; fold change (FC) (Rattus norvegicus [4]): 1.4; fold change (FC) (Rattus norvegicus [5]): 1.6; Ratio EC50 [1]: >1000; EC50 (Cannabinoid receptor 1; read-out: EC50): 16.1 µM; fold change (FC) (Rattus norvegicus [6]): 2.5
32 | COc1ccc2c(c1)c(CC(=O)N1CCCC1)c(C)n2CCN1CCOCC1 | Not Active | Not Active | – | –
33 | Cc1c(CCN2CCOCC2)c2cc(Br)ccc2n1CC(=O)NC1CCCCC1 | Not Active | Not Active | – | –
34 | COc1ccc2c(c1)c(CC(=O)NCC1CC1)c(C)n2CCN1CCOCC1 | Not Active | Not Active | – | –
35 | Cc1c(CCN2CCOCC2)c2cc(Br)ccc2n1C(=O)c1cccc(Cl)c1Cl | – | – | 0.0523 | Ratio EC50 [1]: >1000; EC50 (Cannabinoid receptor 1; read-out: EC50): > 100 µM
36 | Cc1c(CCN2CCOCC2)c2cc(Cl)ccc2n1C(=O)c1cccc(Cl)c1Cl | – | – | 0.117 | Ratio EC50 [1]: >1000; EC50 (Cannabinoid receptor 1; read-out: EC50): 79.8 µM
37 | Cc1c(CCN2CCOCC2)c2cc(F)ccc2n1CC(=O)NC1CC1 | – | Not Active | 3.9 | –
38 | Cc1c(CCN2CCOCC2)c2cc(F)ccc2n1CC(=O)NCc1ccc2c(c1)OCO2 | Not Active | Not Active | – | –

Row | SMILES | EC50 (Cannabinoid receptor 2; cho) | EC50 (Cannabinoid receptor 1; cho) | EC50 (Cannabinoid receptor 2; read-out: EC50) [µM] | also measured
39 | Cc1c(CCN2CCOCC2)c2cc(Br)ccc2n1CC(=O)N1CCCCC1 | Not Active | Not Active | – | –
40 | COc1ccc2c(c1)c(CCN1CCOCC1)c(C)n2CC(=O)N1CCCCC1 | – | Not Active | 41.9 | –
41 | COc1ccc2c(c1)c(CCN1CCOCC1)c(C)n2CC(=O)NC1CCCCC1 | – | Not Active | 11.6 | –
42 | COc1ccc2c(c1)c(CCN1CCOCC1)c(C)n2C(=O)N1CCCC1 | – | Not Active | 26.4 | –
43 | Cc1c(CC(=O)NC2CCCCC2)c2cc(Cl)ccc2n1CCN1CCOCC1 | – | Not Active | > 100 | –
44 | Cc1c(CC(=O)NC2CC2)c2cc(Cl)ccc2n1CCN1CCOCC1 | – | Not Active | 1.2 | –
45 | Cc1c(CC(=O)N2CCCC2)c2cc(F)ccc2n1CCN1CCOCC1 | Not Active | Not Active | – | –
46 | Cc1c(CCN2CCOCC2)c2cc(Br)ccc2n1C(=O)N1CCCC1 | Not Active | Not Active | – | –
47 | Cc1c(CCN2CCOCC2)c2cc(Br)ccc2n1CC(=O)N1CCCC1 | Not Active | Not Active | – | –
48 | COc1ccc2c(c1)c(CC(=O)NC1CC1)c(C)n2CCN1CCOCC1 | Not Active | Not Active | – | –
49 | Cc1c(CCN2CCOCC2)c2cc(Cl)ccc2n1CC(=O)N1CCCCC1 | Not Active | Not Active | – | –
50 | Cc1c(CCN2CCOCC2)c2cc(F)ccc2n1CC(=O)NC1CCCC1 | – | Not Active | 5.5 | –
51 | Cc1c(CCN2CCOCC2)c2cc(F)ccc2n1CC(=O)N1CCCC1 | Not Active | Not Active | – | –
52 | COc1ccc2c(c1)c(CCN1CCOCC1)c(C)n2CC(=O)NC1CC1 | Not Active | Not Active | – | –
53 | Cc1c(CCN2CCOCC2)c2cc(Cl)ccc2n1CC(=O)NCc1ccc2c(c1)OCO2 | Not Active | Not Active | – | –
54 | Cc1c(CC(=O)NC2CCCCC2)c2cc(F)ccc2n1CCN1CCOCC1 | – | Not Active | > 100 | –
55 | Cc1c(CC(=O)NCc2ccc3c(c2)OCO3)c2cc(F)ccc2n1CCN1CCOCC1 | Not Active | Not Active | – | –
56 | Cc1c(CC(=O)N2CCCCC2)c2cc(Cl)ccc2n1CCN1CCOCC1 | Not Active | Not Active | – | –
